Laboratory results reported in ChEMBL document CHEMBL5126600, “Discovery of the First-in-Class G9a/GLP Covalent Inhibitors” (J Med Chem, 2022).
Active and inactive are the calls of the source. No cut-off for these calls is given here.

Key:
[1] = target: T1, Histone-lysine N-methyltransferase EHMT1 (Homo sapiens, UniProt Q9H9B1); assay: Inhibition of human GLP (982 to 1266 residues) using H3 peptide as substrate measured upto 45 mins in presence of SAM cofactor
T1 sequence (Q9H9B1 whole entry): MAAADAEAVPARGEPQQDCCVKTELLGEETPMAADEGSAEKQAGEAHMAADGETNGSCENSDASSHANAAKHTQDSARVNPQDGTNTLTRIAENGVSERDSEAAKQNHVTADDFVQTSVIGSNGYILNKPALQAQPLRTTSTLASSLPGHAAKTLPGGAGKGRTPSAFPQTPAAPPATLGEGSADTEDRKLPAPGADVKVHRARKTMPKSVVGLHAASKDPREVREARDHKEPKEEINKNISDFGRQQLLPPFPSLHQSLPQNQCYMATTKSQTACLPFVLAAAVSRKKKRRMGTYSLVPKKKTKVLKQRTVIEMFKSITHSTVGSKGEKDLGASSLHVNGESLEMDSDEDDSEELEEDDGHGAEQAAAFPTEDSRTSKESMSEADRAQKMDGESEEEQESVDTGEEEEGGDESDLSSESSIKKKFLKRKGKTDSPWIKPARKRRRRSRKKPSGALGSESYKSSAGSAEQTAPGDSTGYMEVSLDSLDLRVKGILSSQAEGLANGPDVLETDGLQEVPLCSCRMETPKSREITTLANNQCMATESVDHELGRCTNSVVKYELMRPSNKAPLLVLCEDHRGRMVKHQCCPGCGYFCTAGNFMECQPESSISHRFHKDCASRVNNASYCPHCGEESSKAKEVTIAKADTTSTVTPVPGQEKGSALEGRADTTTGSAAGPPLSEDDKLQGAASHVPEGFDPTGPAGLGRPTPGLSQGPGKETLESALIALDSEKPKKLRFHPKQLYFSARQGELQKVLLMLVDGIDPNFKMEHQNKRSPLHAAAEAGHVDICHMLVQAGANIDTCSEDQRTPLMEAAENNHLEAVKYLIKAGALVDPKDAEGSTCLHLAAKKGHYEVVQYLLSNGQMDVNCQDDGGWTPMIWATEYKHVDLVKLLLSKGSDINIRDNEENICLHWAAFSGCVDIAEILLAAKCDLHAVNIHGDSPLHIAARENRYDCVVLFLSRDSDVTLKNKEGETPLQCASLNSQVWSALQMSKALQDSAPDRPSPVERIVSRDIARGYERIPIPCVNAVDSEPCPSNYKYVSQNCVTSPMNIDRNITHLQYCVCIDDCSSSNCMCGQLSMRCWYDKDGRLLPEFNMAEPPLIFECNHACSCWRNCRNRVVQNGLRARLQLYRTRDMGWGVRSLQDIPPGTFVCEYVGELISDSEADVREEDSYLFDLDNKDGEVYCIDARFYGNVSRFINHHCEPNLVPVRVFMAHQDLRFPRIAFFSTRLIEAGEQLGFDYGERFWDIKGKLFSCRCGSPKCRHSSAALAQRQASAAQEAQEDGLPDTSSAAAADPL
Summary of the method: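 Contracted scintillation proximity assay following 3H-methyl transfer from SAM (1 μM) to H3 peptide (0.05 μM) by G9a or GLP (5 nM each), with preincubation times of 5, 15 or 45 min; four replicates.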

[2] = target: T1, Histone-lysine N-methyltransferase EHMT1; assay: Binding affinity to human GLP (982 to 1266 residues) assessed as dissociation constant by isothermal titration calorimetry method
Summary of the method: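 ITC at 25 °C in 50 mM Tris-HCl pH 7.5, 150 mM NaCl, 1% DMSO; 500 μM compound in syringe titrated into 50 μM G9a or GLP catalytic domain in cell (initial 0.4 μL injection then 13 injections), stirring 750 rpm; run time about 50 min; single binding site fit; mean ± SD of two independent measurements.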

[3] = target: Histone-lysine N-methyltransferase EZH1 (Homo sapiens) (UniProt Q92800); assay: Inhibition of N-terminal His-tagged full-length recombinant human EZH1 ( 2 to 747 residues) expressed in baculovirus expression system at 1 uM using 3H-SAM as a substrate relative to control
Histone-lysine N-methyltransferase EZH1 (Homo sapiens), sequence (Q92800 whole entry, the tested form may be a part): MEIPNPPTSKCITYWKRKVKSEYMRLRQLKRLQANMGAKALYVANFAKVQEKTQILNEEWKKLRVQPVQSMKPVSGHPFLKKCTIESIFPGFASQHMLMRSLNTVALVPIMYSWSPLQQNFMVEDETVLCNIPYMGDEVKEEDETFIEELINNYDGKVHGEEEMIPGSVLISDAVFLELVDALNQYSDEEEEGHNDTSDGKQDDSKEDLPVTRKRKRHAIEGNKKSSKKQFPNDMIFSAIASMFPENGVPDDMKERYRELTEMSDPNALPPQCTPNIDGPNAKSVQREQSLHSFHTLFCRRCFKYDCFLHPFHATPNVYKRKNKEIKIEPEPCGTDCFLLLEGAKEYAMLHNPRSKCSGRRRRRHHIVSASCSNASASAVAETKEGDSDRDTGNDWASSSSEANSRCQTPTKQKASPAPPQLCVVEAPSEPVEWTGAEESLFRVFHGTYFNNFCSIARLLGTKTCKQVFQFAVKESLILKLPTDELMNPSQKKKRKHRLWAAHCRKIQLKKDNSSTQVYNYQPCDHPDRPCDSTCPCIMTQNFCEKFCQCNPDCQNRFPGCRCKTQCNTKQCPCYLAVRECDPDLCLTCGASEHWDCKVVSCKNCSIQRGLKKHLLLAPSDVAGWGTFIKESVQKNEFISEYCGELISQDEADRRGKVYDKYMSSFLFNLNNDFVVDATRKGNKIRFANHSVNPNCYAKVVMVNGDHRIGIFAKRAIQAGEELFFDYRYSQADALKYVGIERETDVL
Summary of the method: (§1)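 Contracted 3H-SAM methyl-transfer scintillation proximity assay against a panel of methyltransferases; compound tested at 1 μM in duplicate; inhibition expressed as percent of control enzyme activity.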

[4] = target: Histone-lysine N-methyltransferase NSD3 (Homo sapiens) (UniProt Q9BZ95); assay: Inhibition of N-terminal GST tagged NSD3 (1021 to 1322 residues) (unknown origin) expressed in Escherichia coli at 1 uM using 3H-SAM as a substrate relative to control; summary of the method: as §1
Histone-lysine N-methyltransferase NSD3 (Homo sapiens), sequence (Q9BZ95 whole entry, the tested form may be a part): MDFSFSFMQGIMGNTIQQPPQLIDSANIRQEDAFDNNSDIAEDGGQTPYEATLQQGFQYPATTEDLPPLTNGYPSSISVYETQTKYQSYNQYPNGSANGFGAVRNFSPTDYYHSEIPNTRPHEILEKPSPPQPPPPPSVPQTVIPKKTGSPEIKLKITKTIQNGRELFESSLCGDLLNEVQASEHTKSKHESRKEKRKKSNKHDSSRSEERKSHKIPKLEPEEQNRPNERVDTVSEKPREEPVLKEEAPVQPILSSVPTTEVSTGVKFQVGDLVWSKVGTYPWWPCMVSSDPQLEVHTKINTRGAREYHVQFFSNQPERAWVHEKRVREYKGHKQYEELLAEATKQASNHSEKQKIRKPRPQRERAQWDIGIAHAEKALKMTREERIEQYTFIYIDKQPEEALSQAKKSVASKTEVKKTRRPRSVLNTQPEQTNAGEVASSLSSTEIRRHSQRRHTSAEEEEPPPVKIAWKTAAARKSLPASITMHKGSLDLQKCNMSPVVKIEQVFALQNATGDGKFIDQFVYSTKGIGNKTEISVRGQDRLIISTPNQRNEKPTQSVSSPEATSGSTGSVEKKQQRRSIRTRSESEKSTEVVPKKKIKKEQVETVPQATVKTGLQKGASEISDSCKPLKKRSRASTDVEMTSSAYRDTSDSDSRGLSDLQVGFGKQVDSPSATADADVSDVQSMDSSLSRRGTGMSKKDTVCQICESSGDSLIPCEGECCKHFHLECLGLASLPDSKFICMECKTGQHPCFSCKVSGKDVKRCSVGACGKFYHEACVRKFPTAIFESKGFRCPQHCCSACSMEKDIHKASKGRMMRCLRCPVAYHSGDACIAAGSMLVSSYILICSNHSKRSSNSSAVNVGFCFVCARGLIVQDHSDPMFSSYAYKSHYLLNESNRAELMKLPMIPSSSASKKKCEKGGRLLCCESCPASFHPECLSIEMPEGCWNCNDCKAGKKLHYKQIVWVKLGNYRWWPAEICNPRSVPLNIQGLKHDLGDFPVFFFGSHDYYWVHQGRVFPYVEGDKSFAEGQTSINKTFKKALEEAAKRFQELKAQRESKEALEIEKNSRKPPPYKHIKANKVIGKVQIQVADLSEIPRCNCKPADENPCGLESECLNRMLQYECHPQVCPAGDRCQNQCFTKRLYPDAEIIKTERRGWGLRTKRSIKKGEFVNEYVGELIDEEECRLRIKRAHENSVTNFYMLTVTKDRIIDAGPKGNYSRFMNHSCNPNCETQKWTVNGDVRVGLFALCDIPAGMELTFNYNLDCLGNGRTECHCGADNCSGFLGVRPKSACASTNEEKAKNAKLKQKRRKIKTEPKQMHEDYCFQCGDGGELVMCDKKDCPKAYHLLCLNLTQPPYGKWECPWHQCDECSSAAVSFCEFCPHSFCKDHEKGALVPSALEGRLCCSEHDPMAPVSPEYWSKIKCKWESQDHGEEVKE

[5] = target: Protein arginine N-methyltransferase 3 (Homo sapiens) (UniProt O60678); assay: Inhibition of N-terminal His-tagged PRMT3 (2 to 531 residues)(unknown origin) expressed in Escherichia coli at 1 uM using 3H-SAM as a substrate relative to control; summary of the method: as §1
Protein arginine N-methyltransferase 3 (Homo sapiens), sequence (O60678 2-531 limits assumed): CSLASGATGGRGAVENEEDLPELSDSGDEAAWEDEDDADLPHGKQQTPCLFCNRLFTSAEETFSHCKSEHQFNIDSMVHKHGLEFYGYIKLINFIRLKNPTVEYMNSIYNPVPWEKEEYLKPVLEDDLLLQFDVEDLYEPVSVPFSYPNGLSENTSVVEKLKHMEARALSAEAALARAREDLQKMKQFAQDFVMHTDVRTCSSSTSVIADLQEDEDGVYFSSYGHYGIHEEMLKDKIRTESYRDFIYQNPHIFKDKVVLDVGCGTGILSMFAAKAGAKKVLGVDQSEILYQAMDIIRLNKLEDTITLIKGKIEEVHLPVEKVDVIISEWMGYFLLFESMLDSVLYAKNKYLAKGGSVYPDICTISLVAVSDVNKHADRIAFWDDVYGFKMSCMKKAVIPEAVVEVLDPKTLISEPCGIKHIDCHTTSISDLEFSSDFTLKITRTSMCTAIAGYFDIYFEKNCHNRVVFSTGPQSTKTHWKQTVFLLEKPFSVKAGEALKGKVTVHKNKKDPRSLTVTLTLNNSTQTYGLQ

[6] = target: Histone-lysine N-methyltransferase SETD1B (Homo sapiens) (UniProt Q9UPS6); assay: Inhibition of N-terminal GST-tagged SET1B (1629 to 1923 residues) (unknown origin) expressed in Escherichia coli at 1 uM using 3H-SAM as a substrate relative to control; summary of the method: as §1
Histone-lysine N-methyltransferase SETD1B (Homo sapiens), sequence (Q9UPS6 whole entry, the tested form may be a part): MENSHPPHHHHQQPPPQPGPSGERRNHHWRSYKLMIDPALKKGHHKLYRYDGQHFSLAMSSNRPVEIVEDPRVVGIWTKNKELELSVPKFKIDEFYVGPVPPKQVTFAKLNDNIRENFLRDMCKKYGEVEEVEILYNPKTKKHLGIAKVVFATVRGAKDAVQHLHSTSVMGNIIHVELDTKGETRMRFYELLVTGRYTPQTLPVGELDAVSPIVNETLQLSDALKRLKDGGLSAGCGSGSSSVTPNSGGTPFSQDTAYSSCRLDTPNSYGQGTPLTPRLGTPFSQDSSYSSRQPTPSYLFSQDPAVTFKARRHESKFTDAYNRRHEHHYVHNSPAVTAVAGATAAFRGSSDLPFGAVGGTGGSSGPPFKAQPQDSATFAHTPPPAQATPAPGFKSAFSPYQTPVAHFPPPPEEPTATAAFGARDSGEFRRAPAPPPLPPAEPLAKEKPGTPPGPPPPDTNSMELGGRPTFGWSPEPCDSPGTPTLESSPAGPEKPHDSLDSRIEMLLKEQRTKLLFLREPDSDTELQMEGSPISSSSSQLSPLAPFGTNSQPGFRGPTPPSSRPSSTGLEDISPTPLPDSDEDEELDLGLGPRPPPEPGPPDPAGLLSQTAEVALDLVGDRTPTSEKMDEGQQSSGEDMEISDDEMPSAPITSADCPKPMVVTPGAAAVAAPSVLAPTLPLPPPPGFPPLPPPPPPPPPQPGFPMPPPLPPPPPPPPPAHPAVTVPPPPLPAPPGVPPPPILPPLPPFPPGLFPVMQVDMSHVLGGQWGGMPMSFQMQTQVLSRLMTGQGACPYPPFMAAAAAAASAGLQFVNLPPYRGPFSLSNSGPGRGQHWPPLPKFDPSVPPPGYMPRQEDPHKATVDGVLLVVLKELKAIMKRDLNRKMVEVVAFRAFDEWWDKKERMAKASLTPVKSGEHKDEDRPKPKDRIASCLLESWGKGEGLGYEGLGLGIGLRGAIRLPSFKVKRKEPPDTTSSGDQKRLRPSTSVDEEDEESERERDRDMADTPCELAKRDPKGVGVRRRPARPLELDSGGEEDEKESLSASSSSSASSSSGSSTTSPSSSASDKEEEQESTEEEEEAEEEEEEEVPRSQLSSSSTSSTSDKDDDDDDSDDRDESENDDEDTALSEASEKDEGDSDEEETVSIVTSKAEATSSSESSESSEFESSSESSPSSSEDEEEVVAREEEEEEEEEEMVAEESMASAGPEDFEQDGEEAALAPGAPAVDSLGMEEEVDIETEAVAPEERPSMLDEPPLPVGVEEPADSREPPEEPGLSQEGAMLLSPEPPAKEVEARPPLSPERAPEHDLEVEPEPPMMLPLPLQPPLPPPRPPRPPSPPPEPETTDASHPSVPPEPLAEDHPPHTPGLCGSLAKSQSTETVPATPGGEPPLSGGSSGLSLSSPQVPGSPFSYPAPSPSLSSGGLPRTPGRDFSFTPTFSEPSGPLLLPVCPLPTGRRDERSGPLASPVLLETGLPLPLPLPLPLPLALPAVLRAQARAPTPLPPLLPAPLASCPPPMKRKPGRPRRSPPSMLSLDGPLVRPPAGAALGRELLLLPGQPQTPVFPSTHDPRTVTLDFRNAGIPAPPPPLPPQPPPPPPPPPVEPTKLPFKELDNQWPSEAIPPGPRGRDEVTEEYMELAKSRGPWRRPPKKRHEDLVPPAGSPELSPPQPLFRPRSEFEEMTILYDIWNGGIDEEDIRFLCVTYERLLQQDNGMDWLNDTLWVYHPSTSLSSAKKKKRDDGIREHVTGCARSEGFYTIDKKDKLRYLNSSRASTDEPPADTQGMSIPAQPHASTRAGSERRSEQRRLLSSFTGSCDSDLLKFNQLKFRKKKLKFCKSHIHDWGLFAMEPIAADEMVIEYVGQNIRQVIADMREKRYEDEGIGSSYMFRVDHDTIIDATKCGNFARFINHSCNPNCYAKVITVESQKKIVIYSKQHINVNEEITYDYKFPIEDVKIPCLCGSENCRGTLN

[7] = target: Histone-lysine N-methyltransferase SMYD3 (Homo sapiens) (UniProt Q9H7B4); assay: Inhibition of recombinant human C-terminal His-tagged SMYD3 (2 to 428 residues) expressed in Sf9 insect cells at 1 uM using 3H-SAM as a substrate relative to control; summary of the method: as §1
[8] = target: Histone-lysine N-methyltransferase SUV39H1 (Homo sapiens) (UniProt O43463); assay: Inhibition of N-terminal fusion protein with C-terminal His-tagged SUV39H1 (44 to 412 residues) (unknown origin) expressed in Escherichia coli at 1 uM using 3H-SAM as a substrate relative to control; summary of the method: as §1
Histone-lysine N-methyltransferase SUV39H1 (Homo sapiens), sequence (O43463 whole entry, the tested form may be a part): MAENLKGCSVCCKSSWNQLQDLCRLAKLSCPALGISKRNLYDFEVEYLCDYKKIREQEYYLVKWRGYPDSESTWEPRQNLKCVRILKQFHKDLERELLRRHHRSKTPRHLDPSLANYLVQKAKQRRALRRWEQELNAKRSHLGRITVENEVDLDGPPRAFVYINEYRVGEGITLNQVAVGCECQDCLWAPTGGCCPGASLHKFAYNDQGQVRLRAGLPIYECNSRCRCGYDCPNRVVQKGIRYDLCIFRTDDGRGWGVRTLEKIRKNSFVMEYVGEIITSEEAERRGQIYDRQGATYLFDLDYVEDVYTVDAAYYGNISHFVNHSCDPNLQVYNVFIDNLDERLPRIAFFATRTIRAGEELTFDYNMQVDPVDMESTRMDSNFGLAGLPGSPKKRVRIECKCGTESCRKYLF

[9] = target: Histone-lysine N-methyltransferase SUV39H2 (Homo sapiens) (UniProt Q9H5I1); assay: Inhibition of N-terminal fusion protein with C-terminal His-tagged SUV39H2 (46 to 410 residues) (unknown origin) expressed in Escherichia coli at 1 uM using 3H-SAM as a substrate relative to control; summary of the method: as §1
MDA-MB-231 = assay: Down regulation of H3K9 dimethylation in human MDA-MB-231 cells at 0.2 to 5 uM by Western blot analysis; assay type: functional, cell-based; conditions: dose 0.2-5 µM, time lower […], time upper 72.0 hrs, TDE = time-dependent effect
K562 = assay: Down regulation of H3K9 dimethylation in human K562 cells at 0.2 to 5 uM incubated for 48 hrs by Western blot analysis; assay type: functional, cell-based; conditions: dose 0.2-5 µM
[10] = target: Histone-lysine N-methyltransferase EHMT1 (Homo sapiens) (UniProt Q9H9B1); assay: Inhibition of human GLP (982 to 1266 residues) assessed as covalent modification by measuring GLP adduct formation by mass spectrometry; conditions: time <= 120.0 min, TDE = time-dependent effect
Summary of the method: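 Purified G9a or GLP catalytic domain (5 μM) in 50 mM Tris-HCl pH 7.5, 150 mM NaCl incubated with 50 μM compound or DMSO at room temperature (1 h, or 30 and 60 min in time course); intact mass by ESI LC/MS-TOF; adduct % = adduct/(protein + adduct) × 100.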

IC50 [1]: 140 nM
Kd [2]: 46 nM
inhibition [3]: < 50%
inhibition [4]: < 50%
inhibition [5]: < 50%
inhibition [6]: < 50%
inhibition [7]: < 50%
inhibition [8]: < 50%
inhibition [9]: < 50%
inhibition [10]: Tde
Structure (SMILES): C=CC(=O)Nc1cc(NC2CCN(C(C)C)CC2)c2cc(OC)c(OCCCN3CCCC3)cc2n1
Activity (MDA-MB-231): Tde
Activity (K562): Active
